From ChEMBL document CHEMBL4715721, “Synthesis and optimization of novel allylated mono-carbonyl analogs of curcumin (MACs) act as potent anti-inflammatory agents against LPS-induced acute lung injury (ALI) in rats” (Eur J Med Chem, 2016)
≈ marks a conversion by molar mass, not a printed value. Calls of active or inactive are those of the source. The calls are words filed in the database; no cut-off is given here.

Assays:
Rattus norvegicus [1] = test: Antiinflammatory activity against LPS-induced acute lung injury rat model assessed as reduction in CD-68 stained macrophage numbers in lungs at 10 to 20 mg/kg administered before LPS instillation and measured after 6 hrs by immunohistochemical analysis; assay type: functional, organism-based; conditions: dose 10-20 mg/kg
Summary of the method: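 Lung sections from rats given intratracheal LPS, pretreated at 10 or 20 mg/kg, killed 6 h after LPS; immunohistochemistry for the macrophage marker CD68, with CD68-positive cells counted.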

BEAS-2B [2] = test: Antiinflammatory activity in human BEAS-2B cells assessed as reduction in LPS-induced VCAM-1 mRNA expression incubated for 30 mins followed by LPS stimulation and measured after 24 hrs by qRT-PCR analysis; assay type: functional, cell-based; conditions: dose 10-20 µM, time 1470.0 min
Summary of the method: (§1)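 Beas-2B cells seeded at 7.0×10^5/plate overnight at 37 °C, 5% CO₂; pretreated with 10 μM for 30 min, then LPS 1 μg/mL for 24 h. Total RNA extracted with TRIZOL; two-step SYBR Green RT-qPCR. Expressed as percent of LPS control; mean ± SEM of three independent experiments.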

Rattus norvegicus [3] = test: Antiinflammatory activity against LPS-induced acute lung injury rat model assessed as reduction in lung edema at 10 to 20 mg/kg administered before LPS instillation and measured after 6 hrs by hematoxylin and eosin staining based microscopic analysis; assay type: functional, organism-based; conditions: dose 10-20 mg/kg
Summary of the method: (§2)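 Rats pretreated at 10 or 20 mg/kg, then intratracheal LPS; lungs taken 6 h later, fixed in 4% paraformaldehyde, paraffin-embedded, cut at 5 μm, stained with hematoxylin-eosin, and examined by light microscopy for edema, hemorrhage, cell infiltration and epithelial/endothelial damage.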

[4] = Aqueous kinetic solubility of compound at pH 7.4; assay type: physicochemical; conditions: read-out: Kinetic_solubility
Rattus norvegicus [5] = test: Antiinflammatory activity against LPS-induced acute lung injury rat model assessed as reduction in inflammatory cell infiltration in lungs at 10 to 20 mg/kg administered before LPS instillation and measured after 6 hrs by hematoxylin and eosin staining based microscopic analysis; assay type: functional, organism-based; conditions: dose 10-20 mg/kg; summary of the method: as §2
Mus musculus = test: Antiinflammatory activity against LPS-induced septic shock C57BL/6 mouse model assessed as proportion of died animals at 10 mg/kg, iv administered daily before LPS administration and monitored for 7 days (reference value: 100%); assay type: functional; conditions: time 7 day
Summary of the method: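 Male C57BL/6 mice, n = 10 per group, were given the test agent as its hydrochloride salt (10 mg/kg IV) or saline vehicle. LPS (20 mg/kg IP) was injected afterwards. Survival was recorded every 24 h for 7 days after LPS.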

Rattus norvegicus [6] = test: Antiinflammatory activity against LPS-induced acute lung injury rat model assessed as decrease in neutrophil infiltration in lungs by measuring decrease in MPO activity at 10 to 20 mg/kg administered before LPS instillation and measured after 6 hrs; assay type: functional, organism-based; conditions: dose 10-20 mg/kg
Summary of the method: (§3)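 Rats given intratracheal LPS after pretreatment at 10 or 20 mg/kg; killed 6 h after LPS under anaesthesia; BALF and lung collected. BALF IL-6 and TNF-α measured by ELISA in BALF supernatant; serum IL-6 measured; BALF total cells counted; lung MPO activity and TNF-α immunostaining assessed.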

Rattus norvegicus [7] = test: Antiinflammatory activity against LPS-induced acute lung injury rat model assessed as reduction in total protein content in BALF at 10 to 20 mg/kg administered before LPS instillation and measured after 6 hrs by BCA protein assay; assay type: functional, organism-based; conditions: dose 10-20 mg/kg
Summary of the method: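 Left lung lavaged with saline (3 × 1.5 mL) 6 h after intratracheal LPS in rats pretreated at 10 or 20 mg/kg; lavage spun at 1000 rpm for 10 min; supernatant protein measured by BCA assay.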

Rattus norvegicus [8] = test: Antiinflammatory activity against LPS-induced acute lung injury rat model assessed as reduction in IL-6 level in serum at 10 to 20 mg/kg administered before LPS instillation and measured after 6 hrs by ELISA; assay type: functional, organism-based; conditions: dose 10-20 mg/kg; summary of the method: as §3
RAW264.7 [9] = test: Antiinflammatory activity in mouse RAW264.7 cells assessed as decrease in LPS-induced IL-6 secretion at 10 microM incubated for 30 mins followed by LPS stimulation and measured after 24 hrs by ELISA relative to control; assay type: functional; conditions: RAW264.7, 24.5 h, time 1470 min
Summary of the method: (§4)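 RAW264.7 cells in DMEM with 10% FBS at 37 °C, 5% CO₂; pretreated with 10 μM for 30 min, then LPS 0.5 μg/mL for 24 h. Medium TNF-α and IL-6 measured by ELISA and normalized to total protein of viable cells; percent inhibition, mean ± SD of three experiments.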

Rattus norvegicus [10] = test: Antiinflammatory activity against LPS-induced acute lung injury rat model assessed as reduction in lung wet/dry ratio at 10 to 20 mg/kg administered before LPS instillation and measured after 6 hrs; assay type: functional, organism-based; conditions: dose 10-20 mg/kg
Summary of the method: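 Edema index in rats killed 6 h after intratracheal LPS, with pretreatment at 10 or 20 mg/kg: right upper lung lobe excised, blotted and weighed wet, then dried at 65 °C for 48 h and reweighed; wet/dry weight ratio calculated.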

Rattus norvegicus [11] = test: Antiinflammatory activity against LPS-induced acute lung injury rat model assessed as reduction in TNF-alpha level in BALF at 10 to 20 mg/kg administered before LPS instillation and measured after 6 hrs by ELISA; assay type: functional, organism-based; conditions: dose 10-20 mg/kg; summary of the method: as §3
BEAS-2B [12] = test: Antiinflammatory activity in human BEAS-2B cells assessed as reduction in LPS-induced TNFalpha mRNA expression incubated for 30 mins followed by LPS stimulation and measured after 24 hrs by qRT-PCR analysis; assay type: functional, cell-based; conditions: dose 10-20 µM, time 1470.0 min; summary of the method: as §1
Rattus norvegicus [13] = test: Antiinflammatory activity against LPS-induced acute lung injury rat model assessed as reduction in IL-6 level in BALF at 10 to 20 mg/kg administered before LPS instillation and measured after 6 hrs by ELISA; assay type: functional, organism-based; conditions: dose 10-20 mg/kg; summary of the method: as §3
[14] = Octanol-water partition coefficient, logP of compound; assay type: physicochemical
RAW264.7 [15] = test: Antiinflammatory activity in mouse RAW264.7 cells assessed as decrease in LPS-induced TNF-alpha secretion at 10 microM incubated for 30 mins followed by LPS stimulation and measured after 24 hrs by ELISA relative to control; assay type: functional; conditions: RAW264.7, 24.5 h, time 1470 min; summary of the method: as §4
Rattus norvegicus [16] = test: Antiinflammatory activity against LPS-induced acute lung injury rat model assessed as reduction in TNFalpha expression in lung tissue at 10 to 20 mg/kg administered before LPS instillation and measured after 6 hrs by immunohistochemical analysis; assay type: functional, organism-based; conditions: dose 10-20 mg/kg; summary of the method: as §3
[17] = Cytotoxicity against human HL7702 cells assessed as cell survival rate at 10 uM incubated for 24 hrs by MTT assay; assay type: cell-based; conditions: HL7702 (L02) cells, read-out: Activity
Summary of the method: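 HL-7702 human normal hepatic cells exposed to 10 μM compound for 24 h; viability measured by MTT assay and given as survival rate, mean ± SD of three experiments.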

RAW264.7 [18] = test: Antiinflammatory activity in mouse RAW264.7 cells assessed as decrease in LPS-induced TNF-alpha secretion incubated for 30 mins followed by LPS stimulation and measured after 24 hrs by ELISA; assay type: functional, cell-based; conditions: dose 1-10 µM, time 1470.0 min
Summary of the method: (§5)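 RAW264.7 cells seeded at 4.0×10^5/plate overnight; pretreated at 1, 2.5, 5 or 10 μM for 30 min, then with or without LPS 0.5 μg/mL for 24 h. Medium IL-6 and TNF-α measured by ELISA and normalized to total protein; percent of LPS control, mean ± SEM of three independent experiments.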

Rattus norvegicus [19] = test: Antiinflammatory activity against LPS-induced acute lung injury rat model assessed as reduction in total cells in BALF at 10 to 20 mg/kg administered before LPS instillation and measured after 6 hrs; assay type: functional, organism-based; conditions: dose 10-20 mg/kg; summary of the method: as §3
Rattus norvegicus [20] = test: Antiinflammatory activity against LPS-induced acute lung injury rat model assessed as reduction in destruction of epithelial and endothelial cell structure in lungs at 10 to 20 mg/kg administered before LPS instillation and measured after 6 hrs by hematoxylin and eosin staining based microscopic analysis; assay type: functional, organism-based; conditions: dose 10-20 mg/kg; summary of the method: as §2
[21] = Chemical stability of compound in PBS buffer containing 5% DMSO at pH 7.4 measured every 5 mins for 25 mins by UV-Vis absorption spectral analysis; assay type: physicochemical; conditions: pH 7.4, 25 min
Summary of the method: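 Compound diluted from 1 mM stock in phosphate buffer pH 7.4 containing 5% DMSO; UV-visible spectra recorded from 250 to 600 nm at 25 °C in a 1 cm quartz cuvette, every 5 min for 25 min.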

RAW264.7 [22] = test: Antiinflammatory activity in mouse RAW264.7 cells assessed as decrease in LPS-induced IL-6 secretion incubated for 30 mins followed by LPS stimulation and measured after 24 hrs by ELISA; assay type: functional, cell-based; conditions: dose 1-10 µM, time 1470.0 min; summary of the method: as §5
Rattus norvegicus [23] = test: Antiinflammatory activity against LPS-induced acute lung injury rat model assessed as reduction in alveolar hemorrhage in lungs at 10 to 20 mg/kg administered before LPS instillation and measured after 6 hrs by hematoxylin and eosin staining based microscopic analysis; assay type: functional, organism-based; conditions: dose 10-20 mg/kg; summary of the method: as §2
BEAS-2B [24] = test: Antiinflammatory activity in human BEAS-2B cells assessed as reduction in LPS-induced IL-6 mRNA expression incubated for 30 mins followed by LPS stimulation and measured after 24 hrs by qRT-PCR analysis; assay type: functional, cell-based; conditions: dose 10-20 µM, time 1470.0 min; summary of the method: as §1
BEAS-2B [25] = test: Antiinflammatory activity in human BEAS-2B cells assessed as reduction in LPS-induced IL-1beta mRNA expression incubated for 30 mins followed by LPS stimulation and measured after 24 hrs by qRT-PCR analysis; assay type: functional, cell-based; conditions: dose 10-20 µM, time 1470.0 min; summary of the method: as §1

SMILES: C=CCc1cc(/C=C2\CN(C3CC3)C/C(=C\c3ccc(N4CCN(C)CC4)cc3)C2=O)ccc1O
- Activity (Rattus norvegicus [1]): Active
- Activity (BEAS-2B [2]): Dose-dependent effect
- Activity (Rattus norvegicus [3]): Active
- solubility kinetic [4]: 22.5 mg/mL (≈ 47.9 mM)
- Activity (Rattus norvegicus [5]): Active
- Activity (Mus musculus): 50%
- Activity (Rattus norvegicus [6]): Active
- Activity (Rattus norvegicus [7]): Active
- Activity (Rattus norvegicus [8]): Active
- inhibition at 10 µM (RAW264.7 [9]): 83.3%
- Activity (Rattus norvegicus [10]): Active
- Activity (Rattus norvegicus [11]): Active
- Activity (BEAS-2B [12]): Dose-dependent effect
- Activity (Rattus norvegicus [13]): Active
- logP [14]: 3.48
- inhibition at 10 µM (RAW264.7 [15]): 43.8%
- Activity (Rattus norvegicus [16]): Active
- viability at 24 h, 10 µM [17]: 90.3%
- inhibition (RAW264.7 [18]): Dose-dependent effect
- Activity (Rattus norvegicus [19]): Active
- Activity (Rattus norvegicus [20]): Active
- Stabilty [21]: Stable
- inhibition (RAW264.7 [22]): Dose-dependent effect
- Activity (Rattus norvegicus [23]): Active
- Activity (BEAS-2B [24]): Dose-dependent effect
- Activity (BEAS-2B [25]): Dose-dependent effect
